Measured values as given in ChEMBL document CHEMBL1129260, “Evaluation of the stability and animal biodistribution of gadolinium (III) benzylamine-derivatized diethylenetriaminepentaacetic acid” (J Med Chem, 1996).

Legend:
[1] = species: Rattus norvegicus; test: Biodistribution of Gd-LDTA (conjugated with mannose BSA) protein using [111In]- in mature female Sprague-Dawley rat bone after injecting for 4 hour.; assay type: ADME, organism-based, Bone element; details: in vivo
How it was run: (§1)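 Conjugate of SCN-LDTPA with BSA, mannosylated BSA or galactosylated BSA (10 equiv chelate, pH 9 bicine, RT 24 h; FPLC-purified) was labelled with 340 μCi 111In acetate at pH 5.5 for 45 min. It was then gel-filtered (Biospin-6) and checked for purity by FPLC. Mature female Sprague-Dawley rats received 19 μg of conjugate. Four rats per time point (1, 4, 24, 48 h) were killed; blood, liver, bone, kidney and colon were taken and %ID/organ was calculated.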

[2] = species: Rattus norvegicus; test: Biodistribution of Gd-DTA (conjugated with BSA)protein using [111In]- in mature female Sprague-Dawley rat blood after injecting for 96 hour.; assay type: ADME, organism-based; details: in vivo
[3] = species: Rattus norvegicus; test: Biodistribution of Gd-DTA (conjugated with BSA)protein using [111In]- in mature female Sprague-Dawley rat liver after injecting for 4 hour.; assay type: ADME, organism-based; details: in vivo; how it was run: as §1
[4] = species: Rattus norvegicus; test: Biodistribution of Gd-LDTA (conjugated with mannose BSA) protein using [111In]- in mature female Sprague-Dawley rat bone after injecting for 48 hour.; assay type: ADME, organism-based, Bone element; details: in vivo; how it was run: as §1
[5] = species: Rattus norvegicus; test: Biodistribution of In-LDTA (conjugated with BSA) protein using [111In]- in mature female Sprague-Dawley rat kidney after injecting for 1 hour.; assay type: ADME, organism-based; details: in vivo
How it was run: (§2)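 SCN-LDTPA was coupled (pH 9 bicine, 24 h, RT) to BSA, mannosylated BSA or galactosylated BSA and FPLC-purified. The conjugate (400 μg) was labeled with 340 μCi 111In acetate at pH 5.5 for 45 min and gel-filtered. Mature female Sprague-Dawley rats received 19 μg of conjugate; four rats per time point. Blood, liver, bone, kidney and colon were taken and reported as %ID/organ.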

[6] = species: Rattus norvegicus; test: Biodistribution of In-LDTA (conjugated with galactose BSA)protein using [111In]- in mature female Sprague-Dawley rat bone after injecting for 4 hour.; assay type: ADME, organism-based, Bone element; details: in vivo; how it was run: as §2
[7] = species: Rattus norvegicus; test: Biodistribution of In-LDTA (conjugated with mannoseBSA) protein using [111In]- in mature female Sprague-Dawley rat kidney after injecting for 1 hour.; assay type: ADME, organism-based; details: in vivo; how it was run: as §2
[8] = species: Rattus norvegicus; test: Biodistribution of In-LDTA (conjugated with BSA) protein using [111In]- in mature female Sprague-Dawley rat blood after injecting for 4 hour.; assay type: ADME, organism-based; details: in vivo; how it was run: as §2
[9] = species: Rattus norvegicus; test: Biodistribution of In-LDTA (conjugated with mannoseBSA) protein using [111In]- in mature female Sprague-Dawley rat bone after injecting for 1 hour.; assay type: ADME, organism-based, Bone element; details: in vivo; how it was run: as §2
[10] = species: Rattus norvegicus; test: Biodistribution of In-LDTA (conjugated with BSA) protein using [111In]- in mature female Sprague-Dawley rat colon after injecting for 24 hour.; assay type: ADME, organism-based; details: in vivo; how it was run: as §2
[11] = species: Rattus norvegicus; test: Biodistribution of Gd-LDTA (conjugated with mannose BSA) protein using [111In]- in mature female Sprague-Dawley rat bone marrow after injecting for 24 hour.; assay type: ADME, organism-based; details: in vivo
[12] = species: Rattus norvegicus; test: Biodistribution of In-LDTA (conjugated with mannoseBSA) protein using [111In]- in mature female Sprague-Dawley rat bone after injecting for 48 hour.; assay type: ADME, organism-based, Bone element; details: in vivo; how it was run: as §2
[13] = species: Rattus norvegicus; test: Biodistribution of Gd-LDTA (conjugated with mannose BSA) protein using [111In]- in mature female Sprague-Dawley rat kidney after injecting for 96 hour.; assay type: ADME, organism-based; details: in vivo
[14] = species: Rattus norvegicus; test: Biodistribution of Gd-LDTA (conjugated with mannose BSA) protein using [111In]- in mature female Sprague-Dawley rat colon after injecting for 4 hour.; assay type: ADME, organism-based; details: in vivo; how it was run: as §1
[15] = species: Rattus norvegicus; test: Biodistribution of In-LDTA (conjugated with galactose BSA)protein using [111In]- in mature female Sprague-Dawley rat blood after injecting for 48 hour.; assay type: ADME, organism-based; details: in vivo; how it was run: as §2
[16] = species: Rattus norvegicus; test: Biodistribution of Gd-DTA (conjugated with BSA)protein using [111In]- in mature female Sprague-Dawley rat blood after injecting for 48 hour.; assay type: ADME, organism-based; details: in vivo; how it was run: as §1
[17] = species: Rattus norvegicus; test: Biodistribution of Gd-DTA (conjugated with BSA)protein using [153Gd]- in mature female Sprague-Dawley rat bone marrow after injecting for 4 hour.; details: in vivo
[18] = species: Rattus norvegicus; test: Biodistribution of Gd-LDTA (conjugated with galactose BSA) protein using [111In]- in mature female Sprague-Dawley rat kidney after injecting for 24 hour.; assay type: ADME, organism-based; details: in vivo; how it was run: as §1
[19] = species: Rattus norvegicus; test: Biodistribution of Gd-LDTA (conjugated with galactose BSA) protein using [111In]- in mature female Sprague-Dawley rat blood after injecting for 24 hour.; assay type: ADME, organism-based; details: in vivo; how it was run: as §1
[20] = species: Rattus norvegicus; test: Biodistribution of Gd-LDTA (conjugated with galactose BSA) protein using [111In]- in mature female Sprague-Dawley rat kidney after injecting for 1 hour.; assay type: ADME, organism-based; details: in vivo; how it was run: as §1
[21] = species: Rattus norvegicus; test: Biodistribution of In-LDTA (conjugated with mannoseBSA)protein using [111In]- in mature female Sprague-Dawley rat blood after injecting for 4 hour.; assay type: ADME, organism-based; details: in vivo; how it was run: as §2
[22] = species: Rattus norvegicus; test: Biodistribution of Gd-LDTA (conjugated with mannose BSA) protein using [111In]- in mature female Sprague-Dawley rat colon after injecting for 48 hour.; assay type: ADME, organism-based; details: in vivo
[23] = species: Rattus norvegicus; test: Biodistribution of Gd-LDTA (conjugated with galactose BSA) protein using [111In]- in mature female Sprague-Dawley rat liver after injecting for 4 hour.; assay type: ADME, organism-based; details: in vivo; how it was run: as §1
[24] = species: Rattus norvegicus; test: Biodistribution of In-LDTA (conjugated with galactose BSA)protein using [111In]- in mature female Sprague-Dawley rat bone after injecting for 24 hour.; assay type: ADME, organism-based, Bone element; details: in vivo; how it was run: as §2
[25] = species: Rattus norvegicus; test: Biodistribution of In-LDTA (conjugated with mannoseBSA) protein using [111In]- in mature female Sprague-Dawley rat kidney after injecting for 48 hour.; assay type: ADME, organism-based; details: in vivo; how it was run: as §2
[26] = species: Rattus norvegicus; test: Biodistribution of In-LDTA (conjugated with galactose BSA)protein using [111In]- in mature female Sprague-Dawley rat colon after injecting for 1 hour.; assay type: ADME, organism-based; details: in vivo; how it was run: as §2
[27] = species: Rattus norvegicus; test: Biodistribution of In-LDTA (conjugated with mannoseBSA) protein using [111In]- in mature female Sprague-Dawley rat kidney after injecting for 4 hour.; assay type: ADME, organism-based; details: in vivo; how it was run: as §2
[28] = Gadolinium(III) stability constants (log K value) for the compound polyamino carboxylate derivative; assay type: physicochemical; details: 0.1 M KCl
How it was run: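 Potentiometric titration under argon at 25.00(5) °C in 0.100 M KCl, meter calibrated to read -log [H+] with dilute standard HCl. LDTPA with an equimolar amount of GdCl3 titrated with CO2-free 0.0999 M KOH, added in 0.100 mL aliquots, up to pH 11. Ligand protonation constants came from a parallel titration without metal. Constants were computed from the titration data.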

[29] = species: Rattus norvegicus; test: Biodistribution of Gd-LDTA (conjugated with mannose BSA) protein using [111In]- in mature female Sprague-Dawley rat bone marrow after injecting for 48 hour.; assay type: ADME, organism-based; details: in vivo
[30] = species: Rattus norvegicus; test: Biodistribution of Gd-DTA (conjugated with BSA)protein using [111In]- in mature female Sprague-Dawley rat bone after injecting for 4 hour.; assay type: ADME, organism-based, Bone element; details: in vivo; how it was run: as §1
[31] = species: Rattus norvegicus; test: Biodistribution of In-LDTA (conjugated with mannoseBSA) protein using [111In]- in mature female Sprague-Dawley rat colon after injecting for 4 hour.; assay type: ADME, organism-based; details: in vivo; how it was run: as §2
[32] = species: Rattus norvegicus; test: Biodistribution of Gd-LDTA (conjugated with mannose BSA) protein using [111In]- in mature female Sprague-Dawley rat liver after injecting for 1 hour.; assay type: ADME, organism-based; details: in vivo
[33] = species: Rattus norvegicus; test: Biodistribution of Gd-LDTA (conjugated with mannose BSA) protein using [111In]- in mature female Sprague-Dawley rat liver after injecting for 96 hour.; assay type: ADME, organism-based; details: in vivo
[34] = species: Rattus norvegicus; test: Biodistribution of In-LDTA (conjugated with mannoseBSA) protein using [111In]- in mature female Sprague-Dawley rat colon after injecting for 24 hour.; assay type: ADME, organism-based; details: in vivo; how it was run: as §2

Nc1ccc(CC(C(=O)O)N(CCN(CC(=O)O)CC(=O)O)CCN(CC(=O)O)CC(=O)O)cc1 (centres undefined)
ID/organ [1]: 16.4%
ID/organ [2]: 0.418%
ID/organ [3]: 18.6%
ID/organ [4]: 20.4%
ID/organ [5]: 3.15%
ID/organ [6]: 0.329%
ID/organ [7]: 0.144%
ID/organ [8]: 53.8%
ID/organ [9]: 10.5%
ID/organ [10]: 2.87%
ID/organ [11]: 2.13%
ID/organ [12]: 9.84%
ID/organ [13]: 0.405%
ID/organ [14]: 0.327%
ID/organ [15]: 0.0267%
ID/organ [16]: 3.37%
ID/organ [17]: 1.75%
ID/organ [18]: 0.14%
ID/organ [19]: 0.02%
ID/organ [20]: 0.114%
ID/organ [21]: 0.149%
ID/organ [22]: 0.21%
ID/organ [23]: 86.1%
ID/organ [24]: 0.379%
ID/organ [25]: 0.465%
ID/organ [26]: 0.0098%
ID/organ [27]: 0.244%
Log K [28]: 22
ID/organ [29]: 1.77%
ID/organ [30]: 22.3%
ID/organ [31]: 0.156%
ID/organ [32]: 70.2%
ID/organ [33]: 24.4%
ID/organ [34]: 0.732%
